One may read the IC50 as the concentration that gives 50% inhibition. A high value points to weaker potency in that assay. A word on the EC50: it is the concentration at which the effect is half-maximal. High values mean weaker potency, low ones greater potency. Broadly, the CC50 is the concentration at which the toxic effect on the cells reaches its halfway point.

One data set relates to HepG2. The data set can be described thus: Cytotoxicity against human HepG2 cells after 48 hrs by SRB assay. The following applies: HepG2, 48 h. The format is functional, cell-based. (The SRB assay estimates cell density from bound dye.)
For a further data set, the system named is K562. The data set is described as follows: Cytotoxicity against human K562 cells after 48 hrs by SRB assay. Type of data set: functional, cell-based. Particulars: K562, 48 h.
The test system of data set [1] is Human immunodeficiency virus 1. The data set can be described thus: Antiviral activity against HIV1-infected human C8166 cells. The following applies: Human immunodeficiency virus 1, C8166. The format is functional, organism-based. In outline:
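Protection of C8166 cells from HIV-1 cytopathic effects, read as EC50. Run alongside the cytotoxicity measurement, with AZT as positive control.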

Data set [2] is described as follows: Selectivity index, ratio of antiviral activity against HIV1-infected human C8166 cells over cytotoxicity against human C8166 cells. Type of data set: toxicity, cell-based. Particulars: uninfected and HIV-1-infected, read-out: Selectivity Index.
A short description of data set [3]: Cytotoxicity against human C8166 cells by MTT assay. Type of data set: cell-based. An outline of the steps:
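Uninfected C8166 cells scored for viability by MTT, giving CC50. Run in parallel with the HIV-1 cytopathic-effect assay, with AZT as reference.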

≈ marks a conversion by molar mass, not a printed value.

As to `C[C@@H]1C(=O)O[C@H]2[C@@H]1O[C@]13O[C@@]4(CC[C@]5(C)C(=O)[C@](C)(O)[C@@]2(O)[C@H]15)C[C@]12OC(=O)C[C@H]1OC(C)(C)[C@@H]2[C@@H](O)C[C@H]4C3=O` [SCHIRUBRIDILACTONE A], the IC50 in the data set on HepG2 and in the data set on K562 was greater than 5 µg/mL each time. Also, in data set [1], the response was half-maximal at 30.1 µg/mL (≈ 52.2 µM) (EC50). In addition, in data set [2], the selectivity ratio came out at 5.1.

With `C/C(=C/[C@H]1O[C@]23O[C@@]4(CC[C@]5(C)C(=O)[C@](C)(O)[C@H]1[C@H]25)C[C@]12OC(=O)C[C@H]1OC(C)(C)[C@@H]2CC=C4C3=O)C(=O)O` [SCHIRUBRIDILACTONE B], the IC50 in the data set with HepG2 and in the data set on K562 was greater than 5 µg/mL each time. In data set [1], this molecule registered an EC50 of 15.2 µg/mL (≈ 28 µM). Moreover, in data set [2], the selectivity ratio is 9.

For `C[C@@H]1C(=O)[C@@]2(C)CC[C@]34C[C@]56OC(=O)C[C@H]5O[C@@](C)(CO)[C@@H]6CC[C@@]3(O)C(=O)[C@@]3(O[C@]5(C[C@H](C)C(=O)O5)[C@@H]1[C@H]32)O4` [SCHIRUBRIDILACTONE C], in data set [1], it took 14.3 µg/mL (≈ 25.5 µM) to reach a half-maximal effect (EC50). In addition, in data set [2], the selectivity ratio turned out to be 8.7.

As for `C[C@@H]1C(=O)O[C@H]2[C@@H]1O[C@]13O[C@@]4(CC[C@]5(C)C(=O)[C@@H](C)[C@H]2[C@H]15)C[C@]12OC(=O)C[C@H]1OC(C)(C)[C@@H]2C[C@@H]1O[C@@]14C3=O` [SCHIRUBRIDILACTONE D], the IC50 in the data set on HepG2 and with K562 was greater than 5 µg/mL in each case. The molecule further yielded a 50% effective concentration (EC50) in data set [1] of 80.8 µg/mL (≈ 149 µM). Also, the selectivity ratio in data set [2] worked out at 2.2.

In the case of `CC1(C)O[C@@H]2CC(=O)O[C@@]23C[C@]24CC[C@]5(C)C(=O)[C@](C)(O)[C@]6(O)[C@H]7OC(=O)[C@](C)(O)[C@H]7O[C@@](O2)(C(=O)C4=CC[C@@H]13)[C@@H]65` [SCHIRUBRIDILACTONE E], the IC50 with HepG2 and in the data set with K562 was greater than 5 µg/mL each time. This molecule also had a concentration for a half-maximal effect (EC50) in data set [1] of 66.8 µg/mL (≈ 116 µM). Besides, the selectivity ratio in data set [2] came out at 3.1.

Consider `CC1=C[C@H]([C@H]2O[C@]34C(=CC[C@@H]3[C@@H]2C)[C@@H]2[C@H](O)C[C@H]3C(C)(C)O[C@@H]5CC(=O)O[C@@]53C[C@@]2(O)C[C@@H]4O)OC1=O` [SCHIRUBRIDILACTONE F], for which the IC50 in the data set with HepG2 and in the data set on K562 was greater than 5 µg/mL throughout. The molecule also gave a 50% effective concentration (EC50) in data set [1] of 50.1 µg/mL (≈ 97 µM). For the same molecule, in data set [2], the selectivity ratio was 3.5.

`Cc1cn([C@H]2C[C@H](N=[N+]=[N-])[C@@H](CO)O2)c(=O)[nH]c1=O` [ZIDOVUDINE] yielded a half-maximal cytotoxic concentration (CC50) in data set [3] greater than 200 µg/mL.

Values taken from ChEMBL document CHEMBL1154981, “Chemical constituents from the leaves and stems of Schisandra rubriflora” (J Nat Prod, 2010).
